Eleven molecules from ChEMBL document CHEMBL1150387, “Development and experimental validation of a docking strategy for the generation of kinase-targeted libraries” (J Med Chem, 2008) can be followed below.

Assay [1] addresses Platelet-derived growth factor receptor beta (Homo sapiens) (UniProt P09619). Nature of the assay: Inhibition of PDGFRbeta at 10 uM by HTRF assay relative to control. The gist of the method: (§1)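 HTRF kinase assay, one panel of kinases. Inhibitor stock 50 µM in 100% DMSO; tested at 10 µM. ATP and substrate at final levels near Km. Final buffer: 50 mM Hepes/NaOH pH 7.4, 40 µM Na3VO4, 0.005% Tween-20, 1 mM DTT, MnCl2 or MgCl2 at kinase-dependent levels. Started by adding ATP/substrate. Reaction run at room temperature, time varied by kinase. Detection mix in 50 mM Hepes pH 7.4, 0.1% BSA, 150 mM KF, incubated ≥1 h at room temperature. Activity expressed as % of uninhibited control; n=2.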

The target in assay [2] is Mitogen-activated protein kinase 9 (Homo sapiens) (UniProt P45984). The experiment in a line: Inhibition of JNK2 at 10 uM by HTRF assay relative to control. Put shortly: as §1
On the technique in general: In TR-FRET formats the signal depends on donor and acceptor labels being close together.

Assay [3] concerns the target Calcium/calmodulin-dependent protein kinase type II subunit alpha (Homo sapiens) (UniProt Q9UQM7). Nature of the assay: Inhibition of CaMK2alpha at 10 uM by HTRF assay relative to control. The gist of the method:
as §1

For assay [4], the target named is Vascular endothelial growth factor receptor 1 (Homo sapiens) (UniProt P17948). The experiment in a line: Inhibition of FLT1 at 10 uM by HTRF assay relative to control. Put shortly: as §1
Assay [5] addresses Protein kinase C alpha type (Homo sapiens) (UniProt P17252). Nature of the assay: Inhibition of PKCalpha at 10 uM by HTRF assay relative to control. The gist of the method: as §1
In assay [6] the target is Mitogen-activated protein kinase 14 (Homo sapiens) (UniProt Q16539). The experiment in a line: Inhibition of p38alpha at 10 uM by HTRF assay relative to control. The gist of the method: as §1
For assay [7], the target named is T1, Calcium/calmodulin-dependent protein kinase type IV (Homo sapiens) (UniProt Q16566).
T1 sequence (whole entry): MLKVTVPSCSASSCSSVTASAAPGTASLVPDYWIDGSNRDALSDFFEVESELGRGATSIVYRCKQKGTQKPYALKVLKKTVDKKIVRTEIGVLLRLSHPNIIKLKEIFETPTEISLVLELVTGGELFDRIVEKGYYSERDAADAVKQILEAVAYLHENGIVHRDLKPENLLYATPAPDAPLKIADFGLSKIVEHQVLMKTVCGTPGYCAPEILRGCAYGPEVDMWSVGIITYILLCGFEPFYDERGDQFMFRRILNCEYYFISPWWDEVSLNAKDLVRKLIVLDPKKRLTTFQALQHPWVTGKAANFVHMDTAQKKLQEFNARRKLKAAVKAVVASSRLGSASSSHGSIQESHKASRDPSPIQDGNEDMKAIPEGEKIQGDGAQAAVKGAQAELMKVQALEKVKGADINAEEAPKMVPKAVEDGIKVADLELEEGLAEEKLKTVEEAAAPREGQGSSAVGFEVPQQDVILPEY
The experiment in a line: Inhibition of CaMK4 at 10 uM by HTRF assay relative to control. The gist of the method:
as §1

Assay [8] deals with Protein kinase C gamma type (Homo sapiens) (UniProt P05129). Nature of the assay: Inhibition of PKCgamma at 10 uM by HTRF assay relative to control. The gist of the method:
as §1

The target of assay [9] is Focal adhesion kinase 1 (Homo sapiens) (UniProt Q05397). Nature of the assay: Inhibition of FAK at 10 uM by HTRF assay relative to control. The gist of the method: as §1
Assay [10] concerns the target Vascular endothelial growth factor receptor 2 (Homo sapiens) (UniProt P35968). Nature of the assay: Inhibition of KDR at 10 uM by HTRF assay relative to control. The gist of the method: as §1
Assay [11] concerns the target Epidermal growth factor receptor (Homo sapiens) (UniProt P00533). The experiment in a line: Inhibition of EGFR at 10 uM by HTRF assay relative to control. Put shortly: as §1
In assay [12] the target is T2, Ephrin type-B receptor 4 (Homo sapiens) (UniProt P54760).
T2 sequence (whole entry): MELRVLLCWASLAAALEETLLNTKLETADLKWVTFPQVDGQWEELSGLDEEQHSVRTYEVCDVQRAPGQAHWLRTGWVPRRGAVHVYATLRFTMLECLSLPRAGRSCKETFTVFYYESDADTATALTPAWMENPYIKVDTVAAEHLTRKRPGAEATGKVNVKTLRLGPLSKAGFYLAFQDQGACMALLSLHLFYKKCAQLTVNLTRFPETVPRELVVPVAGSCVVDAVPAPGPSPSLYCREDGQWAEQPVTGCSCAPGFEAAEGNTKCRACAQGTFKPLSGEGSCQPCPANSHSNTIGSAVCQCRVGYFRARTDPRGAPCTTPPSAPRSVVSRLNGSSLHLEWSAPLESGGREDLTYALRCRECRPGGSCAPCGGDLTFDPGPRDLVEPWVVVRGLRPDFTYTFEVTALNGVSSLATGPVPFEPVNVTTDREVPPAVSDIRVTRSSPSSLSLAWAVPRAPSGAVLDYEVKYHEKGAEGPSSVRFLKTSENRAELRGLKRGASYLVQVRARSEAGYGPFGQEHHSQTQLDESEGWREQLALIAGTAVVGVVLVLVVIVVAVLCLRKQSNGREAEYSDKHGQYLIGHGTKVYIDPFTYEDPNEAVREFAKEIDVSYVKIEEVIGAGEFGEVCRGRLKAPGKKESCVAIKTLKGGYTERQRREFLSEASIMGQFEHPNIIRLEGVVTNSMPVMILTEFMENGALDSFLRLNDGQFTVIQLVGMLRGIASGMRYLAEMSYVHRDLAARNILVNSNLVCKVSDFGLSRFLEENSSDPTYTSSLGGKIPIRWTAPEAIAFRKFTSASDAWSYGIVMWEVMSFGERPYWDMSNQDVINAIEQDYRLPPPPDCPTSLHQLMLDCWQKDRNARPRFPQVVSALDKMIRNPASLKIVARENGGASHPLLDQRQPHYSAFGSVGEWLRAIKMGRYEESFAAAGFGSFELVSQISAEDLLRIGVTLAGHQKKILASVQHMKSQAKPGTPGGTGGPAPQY
The experiment in a line: Inhibition of EphB4 at 10 uM by HTRF assay relative to control. Put shortly:
as §1

For assay [13], the target named is MAP kinase-activated protein kinase 2 (Homo sapiens) (UniProt P49137). The experiment in a line: Inhibition of MAPKAPK2 at 10 uM by HTRF assay relative to control. Put shortly:
as §1

Assay [14] has as its target 3-phosphoinositide-dependent protein kinase 1 (Homo sapiens) (UniProt O15530). Nature of the assay: Inhibition of PDK1 at 10 uM by HTRF assay relative to control.
The target in assay [15] is Receptor-type tyrosine-protein kinase FLT3 (Homo sapiens) (UniProt P36888). The experiment in a line: Inhibition of FLT3 at 10 uM by HTRF assay relative to control. Put shortly:
as §1

Vascular endothelial growth factor receptor 1 (Homo sapiens), sequence (P17948 whole entry): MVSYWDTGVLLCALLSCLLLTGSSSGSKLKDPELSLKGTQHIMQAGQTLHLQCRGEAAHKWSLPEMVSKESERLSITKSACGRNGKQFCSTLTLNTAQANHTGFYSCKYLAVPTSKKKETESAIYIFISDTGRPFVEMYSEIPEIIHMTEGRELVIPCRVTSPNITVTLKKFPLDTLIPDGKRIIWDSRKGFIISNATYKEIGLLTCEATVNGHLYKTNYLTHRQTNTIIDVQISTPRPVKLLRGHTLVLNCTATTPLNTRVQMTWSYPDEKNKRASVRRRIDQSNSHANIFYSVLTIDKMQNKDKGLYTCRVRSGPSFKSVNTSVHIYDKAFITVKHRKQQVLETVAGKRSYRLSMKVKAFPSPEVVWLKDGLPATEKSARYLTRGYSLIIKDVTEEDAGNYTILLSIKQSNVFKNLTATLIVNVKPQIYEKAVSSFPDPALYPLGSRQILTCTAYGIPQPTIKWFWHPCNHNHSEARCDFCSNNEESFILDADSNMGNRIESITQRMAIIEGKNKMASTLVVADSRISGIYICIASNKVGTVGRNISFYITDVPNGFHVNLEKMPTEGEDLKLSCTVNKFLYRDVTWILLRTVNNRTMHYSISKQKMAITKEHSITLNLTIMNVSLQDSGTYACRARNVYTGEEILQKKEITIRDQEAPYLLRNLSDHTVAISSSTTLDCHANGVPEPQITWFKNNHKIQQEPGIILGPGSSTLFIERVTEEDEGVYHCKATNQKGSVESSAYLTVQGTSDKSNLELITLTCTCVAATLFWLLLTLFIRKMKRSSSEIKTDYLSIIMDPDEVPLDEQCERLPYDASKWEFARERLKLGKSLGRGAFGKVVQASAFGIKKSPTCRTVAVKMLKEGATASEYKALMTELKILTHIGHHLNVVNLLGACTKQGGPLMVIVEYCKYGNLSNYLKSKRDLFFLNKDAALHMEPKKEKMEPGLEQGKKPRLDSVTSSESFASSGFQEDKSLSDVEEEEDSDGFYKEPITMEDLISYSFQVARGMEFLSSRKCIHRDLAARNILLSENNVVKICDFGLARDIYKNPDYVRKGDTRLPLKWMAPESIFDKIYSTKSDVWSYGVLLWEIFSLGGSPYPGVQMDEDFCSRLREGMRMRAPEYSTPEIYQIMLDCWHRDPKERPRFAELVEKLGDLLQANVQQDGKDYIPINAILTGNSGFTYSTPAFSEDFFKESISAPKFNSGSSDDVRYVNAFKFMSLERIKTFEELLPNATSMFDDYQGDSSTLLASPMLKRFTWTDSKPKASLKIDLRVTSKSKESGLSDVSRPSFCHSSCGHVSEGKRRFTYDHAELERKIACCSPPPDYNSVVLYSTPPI
Mitogen-activated protein kinase 9 (Homo sapiens), sequence (P45984 whole entry, looked up): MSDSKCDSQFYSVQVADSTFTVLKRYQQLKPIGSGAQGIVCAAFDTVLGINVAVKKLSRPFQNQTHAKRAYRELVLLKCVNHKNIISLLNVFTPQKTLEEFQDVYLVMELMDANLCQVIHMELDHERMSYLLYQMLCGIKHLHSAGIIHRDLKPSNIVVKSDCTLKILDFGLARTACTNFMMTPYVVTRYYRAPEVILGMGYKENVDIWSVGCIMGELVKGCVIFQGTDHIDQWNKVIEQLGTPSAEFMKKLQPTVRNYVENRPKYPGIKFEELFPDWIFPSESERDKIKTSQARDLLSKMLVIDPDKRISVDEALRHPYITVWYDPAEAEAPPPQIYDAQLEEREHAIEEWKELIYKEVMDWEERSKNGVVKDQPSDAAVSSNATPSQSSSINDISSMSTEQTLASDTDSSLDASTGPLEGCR
Vascular endothelial growth factor receptor 2 (Homo sapiens), sequence (P35968 whole entry): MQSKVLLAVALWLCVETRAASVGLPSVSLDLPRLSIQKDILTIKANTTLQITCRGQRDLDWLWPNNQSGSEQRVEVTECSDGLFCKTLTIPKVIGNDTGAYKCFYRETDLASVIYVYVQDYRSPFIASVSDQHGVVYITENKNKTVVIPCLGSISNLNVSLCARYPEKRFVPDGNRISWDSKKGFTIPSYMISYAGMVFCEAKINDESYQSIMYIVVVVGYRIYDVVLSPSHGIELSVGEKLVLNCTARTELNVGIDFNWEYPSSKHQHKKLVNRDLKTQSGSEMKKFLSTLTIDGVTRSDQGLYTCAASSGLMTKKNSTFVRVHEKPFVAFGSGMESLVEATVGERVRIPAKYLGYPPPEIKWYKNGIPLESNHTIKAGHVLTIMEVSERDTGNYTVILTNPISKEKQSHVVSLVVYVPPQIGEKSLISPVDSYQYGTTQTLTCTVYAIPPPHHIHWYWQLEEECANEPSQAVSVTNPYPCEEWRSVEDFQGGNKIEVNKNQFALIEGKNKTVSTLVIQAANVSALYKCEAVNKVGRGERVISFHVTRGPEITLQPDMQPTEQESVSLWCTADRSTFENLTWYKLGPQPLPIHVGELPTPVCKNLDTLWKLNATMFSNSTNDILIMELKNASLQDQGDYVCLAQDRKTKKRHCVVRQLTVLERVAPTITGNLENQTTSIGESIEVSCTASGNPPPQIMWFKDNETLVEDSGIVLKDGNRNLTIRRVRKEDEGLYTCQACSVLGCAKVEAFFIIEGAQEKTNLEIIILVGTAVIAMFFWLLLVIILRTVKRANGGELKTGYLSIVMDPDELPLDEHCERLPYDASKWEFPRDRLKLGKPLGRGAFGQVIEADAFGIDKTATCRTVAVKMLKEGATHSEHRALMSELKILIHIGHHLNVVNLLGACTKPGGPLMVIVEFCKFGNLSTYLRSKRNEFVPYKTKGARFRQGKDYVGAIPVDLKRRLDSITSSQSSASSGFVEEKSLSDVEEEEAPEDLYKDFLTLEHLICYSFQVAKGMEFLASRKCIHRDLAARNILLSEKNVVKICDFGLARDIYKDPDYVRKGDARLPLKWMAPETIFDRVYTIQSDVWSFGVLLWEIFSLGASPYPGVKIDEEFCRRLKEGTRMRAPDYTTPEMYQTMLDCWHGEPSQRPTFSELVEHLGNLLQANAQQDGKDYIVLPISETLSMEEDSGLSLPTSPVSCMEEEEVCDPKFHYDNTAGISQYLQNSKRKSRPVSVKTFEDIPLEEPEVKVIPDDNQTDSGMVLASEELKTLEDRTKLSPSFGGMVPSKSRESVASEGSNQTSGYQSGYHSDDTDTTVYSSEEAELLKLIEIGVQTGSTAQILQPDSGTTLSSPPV
Receptor-type tyrosine-protein kinase FLT3 (Homo sapiens), sequence (P36888 whole entry): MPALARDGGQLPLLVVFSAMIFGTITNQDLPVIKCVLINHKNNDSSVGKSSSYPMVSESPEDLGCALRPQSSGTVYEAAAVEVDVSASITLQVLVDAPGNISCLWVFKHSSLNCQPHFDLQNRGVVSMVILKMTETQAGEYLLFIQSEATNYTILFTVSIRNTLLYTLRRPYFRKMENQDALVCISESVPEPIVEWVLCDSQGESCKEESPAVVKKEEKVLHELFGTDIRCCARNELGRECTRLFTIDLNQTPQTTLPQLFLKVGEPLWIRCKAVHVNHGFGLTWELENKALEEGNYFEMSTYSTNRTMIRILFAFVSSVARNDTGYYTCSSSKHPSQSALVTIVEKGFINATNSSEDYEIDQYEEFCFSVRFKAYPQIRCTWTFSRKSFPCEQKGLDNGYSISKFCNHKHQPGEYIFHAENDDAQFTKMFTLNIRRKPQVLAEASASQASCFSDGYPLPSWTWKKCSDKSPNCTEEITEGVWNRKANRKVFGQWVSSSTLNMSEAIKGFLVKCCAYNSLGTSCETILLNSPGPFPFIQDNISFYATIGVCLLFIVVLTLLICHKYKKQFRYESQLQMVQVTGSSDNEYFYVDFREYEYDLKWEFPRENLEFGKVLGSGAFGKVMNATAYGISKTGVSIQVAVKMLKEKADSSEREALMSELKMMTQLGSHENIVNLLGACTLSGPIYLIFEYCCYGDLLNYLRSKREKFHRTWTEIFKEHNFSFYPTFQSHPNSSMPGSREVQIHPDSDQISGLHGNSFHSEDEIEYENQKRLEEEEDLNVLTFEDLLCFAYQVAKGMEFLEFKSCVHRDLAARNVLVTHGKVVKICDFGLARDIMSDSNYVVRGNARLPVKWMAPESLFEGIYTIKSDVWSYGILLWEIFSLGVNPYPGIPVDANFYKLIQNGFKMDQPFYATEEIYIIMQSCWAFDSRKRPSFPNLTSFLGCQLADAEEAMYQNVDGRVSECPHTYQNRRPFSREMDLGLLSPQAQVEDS
Calcium/calmodulin-dependent protein kinase type II subunit alpha (Homo sapiens), sequence (Q9UQM7 whole entry): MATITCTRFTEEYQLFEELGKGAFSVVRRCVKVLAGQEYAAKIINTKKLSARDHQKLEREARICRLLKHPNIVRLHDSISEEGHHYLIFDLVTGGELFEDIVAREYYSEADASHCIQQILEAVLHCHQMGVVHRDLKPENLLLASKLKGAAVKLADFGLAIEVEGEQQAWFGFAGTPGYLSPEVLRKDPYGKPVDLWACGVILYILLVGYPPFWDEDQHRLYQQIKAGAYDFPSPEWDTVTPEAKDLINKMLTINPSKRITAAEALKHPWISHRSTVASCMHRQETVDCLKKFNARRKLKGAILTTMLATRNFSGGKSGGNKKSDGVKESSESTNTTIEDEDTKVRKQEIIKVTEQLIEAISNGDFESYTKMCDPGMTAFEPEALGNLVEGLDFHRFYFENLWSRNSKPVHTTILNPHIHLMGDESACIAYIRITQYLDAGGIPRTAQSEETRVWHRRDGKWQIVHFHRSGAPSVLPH
Mitogen-activated protein kinase 14 (Homo sapiens), sequence (Q16539 whole entry): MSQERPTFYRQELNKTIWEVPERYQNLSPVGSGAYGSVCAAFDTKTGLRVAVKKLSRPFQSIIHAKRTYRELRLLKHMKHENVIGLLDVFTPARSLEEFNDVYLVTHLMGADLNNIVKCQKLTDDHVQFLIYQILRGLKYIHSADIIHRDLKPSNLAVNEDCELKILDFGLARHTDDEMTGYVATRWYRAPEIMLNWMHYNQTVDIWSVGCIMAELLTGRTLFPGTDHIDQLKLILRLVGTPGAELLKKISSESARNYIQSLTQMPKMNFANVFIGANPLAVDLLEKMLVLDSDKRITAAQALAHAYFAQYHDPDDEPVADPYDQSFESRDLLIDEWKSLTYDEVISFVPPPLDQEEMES

Regarding `Cc1cccc(Nc2ncnc3c2CN(C(=O)c2ccc(N(C)C)c4ccccc24)CC3)c1`, the inhibition amounted to 10% in assay [1]; 1% in assay [2]; 0% in assay [3]; 1% in assay [4]; 0% in [5]; 1% in assay [6]. The inhibition in assay [7] came out at 0%; in assay [8], 2%; in [9] it was 7%; in [10] it was 6%; in assay [11], 31%; in assay [12], 0%. Further, the inhibition in [13], in assay [14] and in assay [15] was 0% throughout.

As to `Cc1cccc(Oc2ccnc(N3CCC[C@H]3C(=O)NCCCn3ccnc3)n2)c1`, the inhibition in assay [1] was determined as 7%; in assay [2], 7%; in assay [3], 0%; in assay [4], 0%; in assay [5] it was 0%; in [6], 3%. In addition, the inhibition in assay [7] was 0%; in [8] it was 1%; in [9], 4%; in [10], 11%; in assay [11], 0%; in assay [12], 0%. In addition, the inhibition in assay [13] is 2%; in assay [14], 1%; in assay [15] it was 0%.

In the case of `Cc1cccc(N(C)c2cc(Nc3cccc(C(=O)N4CCCC5CCCCC54)c3)ncn2)c1` (stereo not given), the inhibition in assay [1] came out at 5%; in [2] it was 0%; in [3], 0%; in [4], 8%; in assay [5], 0%; in [6] it was 0%. In addition, the inhibition in assay [7] is 0%; in assay [8], 5%; in assay [9], 8%; in assay [10], 0%; in assay [11], 84%; in [12], 0%. Also, the inhibition in assay [13], in assay [14] and in assay [15] was 0% in each case.

`Cc1ccc(CN2CCN(c3nccc(C(C#N)c4ccccn4)n3)CC2)cc1` (stereo not given): the inhibition in assay [1] is 14%; in assay [2], 3%; in assay [3], 0%; in assay [4], 0%; in assay [5], 0%; in assay [6] it was 2%. In addition, the inhibition was found to be 0% in assay [7]; 4% in assay [8]; 3% in [9]; 0% in assay [10]; 0% in assay [11]; 0% in [12]. Besides, the inhibition in assay [13] amounted to 0%; in assay [14], 1%; in assay [15], 0%.

Consider `COc1ccc(NC(=O)Cc2ccc(Nc3cc(N(C)c4cccc(C)c4)ncn3)cc2)cn1`, for which the inhibition in assay [1] was determined as 22%; in assay [2], 2%; in assay [3] it was 0%; in [4], 20%; in assay [5], 0%; in assay [6], 2%. The inhibition in assay [7] was 0%; in assay [8], 5%; in assay [9] it was 5%; in [10] it was 8%; in assay [11], 62%; in assay [12], 0%. Further, the inhibition was determined as 0% in assay [13], 1% in [14] and 11% in assay [15].

Turning to `Cc1cccc(N(C)c2cc(Nc3cccc(C(=O)NCc4ccc(N(C)C)cc4)c3)ncn2)c1`, the inhibition in assay [1] came to 13%; in [2], 4%; in [3], 0%; in assay [4], 21%; in assay [5] it was 0%; in [6] it was 0%. The inhibition was found to be 0% in assay [7]; 10% in assay [8]; 9% in assay [9]; 0% in [10]; 97% in assay [11]; 4% in assay [12]. Also, the values for the inhibition in assay [13], in assay [14] and in assay [15] were 0%, 0% and 21%, respectively.

Take `Cc1cccc(N(C)c2cc(Nc3ccc(CC(=O)Nc4ccc5ncsc5c4)cc3)ncn2)c1`: the inhibition was determined as 48% in assay [1]; 5% in assay [2]; 0% in assay [3]; 22% in [4]; 0% in [5]; 57% in assay [6]. Besides, the inhibition was 0% in assay [7]; 5% in [8]; 15% in [9]; 40% in [10]; 87% in assay [11]; 0% in assay [12]. In addition, the inhibition amounted to 3% in assay [13], 1% in [14] and 67% in assay [15].

As for `CN(CCCn1ccnc1)C(=O)[C@@H]1CCCN1c1nccc(Nc2ccccc2)n1`, the inhibition in assay [1] came out at 11%; in assay [2] it was 6%; in assay [3], 0%; in assay [4] it was 4%; in assay [5] it was 0%; in [6], 1%. For the same molecule, the inhibition in assay [7] turned out to be 0%; in assay [8], 0%; in [9] it was 10%; in assay [10], 3%; in assay [11], 5%; in assay [12], 0%. The results for the inhibition in [13], in [14] and in assay [15] were 2%, 1% and 0%, respectively.

On to `O=C(CN1CCN(c2ncnc3c2CN(Cc2ccccc2)CC3)CC1)Nc1cc(F)ccc1F`, for which the inhibition in assay [1] amounted to 5%; in assay [2], 1%; in [3], 0%; in [4], 0%; in assay [5], 4%; in assay [6], 3%. The inhibition in assay [7] was found to be 0%; in assay [8], 0%; in [9], 0%; in [10] it was 1%; in assay [11] it was 0%; in assay [12], 0%. Moreover, the inhibition in assay [13], in assay [14] and in [15] was 0% in each case.

Take `Cc1cccc(Oc2ccnc(N3CCN(C(=O)c4c(C)noc4C)CC3)n2)c1`: the inhibition in [1] worked out at 5%; in assay [2], 6%; in assay [3], 0%; in assay [4], 7%; in [5], 0%; in assay [6], 0%. For the same molecule, the inhibition in assay [7] stood at 0%; in [8] it was 3%; in assay [9], 0%; in assay [10], 18%; in assay [11], 0%; in [12] it was 0%. Besides, the inhibition in assay [13], in assay [14] and in [15] was 0% throughout.

Take `Nc1nc(Nc2ccc(C(=O)NCCc3ccncc3)cc2)cc(N2CCOCC2)n1`: the inhibition in assay [1] was 13%; in assay [2], 5%; in assay [3] it was 0%; in assay [4], 0%; in assay [5], 0%; in assay [6] it was 10%. Moreover, the inhibition in [7] worked out at 0%; in [8], 0%; in assay [9], 3%; in assay [10], 13%; in [11], 0%; in assay [12] it was 0%. In addition, the inhibition in assay [13] is 1%; in [14], 1%; in [15], 0%.

As usually defined, the inhibition is the drop in the measured response relative to a control, in per cent.
